The source made the active and inactive calls.
Columns and labels:
[1] = target: Large neutral amino acids transporter small subunit 1 (Homo sapiens) (UniProt Q01650); assay: Inhibition of LAT1-mediated [3H]-leucine uptake in human L3.6PL cells at 30 uM and 37 degree C measured after 2 mins by scintillation counter method; format: cell-based
CHO-K1 [2] = assay: Cytotoxicity against CHOK1 cells assessed as effect on cell growth at 10 uM measured after 48 hrs by MTS assay; format: cell-based, Cricetulus griseus; settings: chinese hamster, cho-k1, 48 h
CHO-K1 [3] = assay: Inhibition of polyamine transporter in DFMO-treated CHOK1 cells assessed as prevention of spermidine entry into cells by measuring rescue of DFMO-induced reduction in cell growth at 1 to 10 uM measured after 48 hrs in presence of amine oxidase suppressor aminoguanidine by MTS assay; format: cell-based; settings: Cricetulus griseus
Outline: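 CHO K1 cells (1000 cells/well) were pre-incubated 24 h with 1 mM aminoguanidine. They were then given fixed DFMO (4.2 mM) and spermidine (1 μM) plus increasing compound doses for 48 h at 37°C. EC50 is the concentration bringing MTS relative growth halfway between the DFMO+Spd and DFMO-only controls. Runs were done twice in triplicate, with SD.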

CHO-K1 [4] = assay: Inhibition of polyamine transporter in CHOK1 cells assessed as rescue of 2.4 uM N-(anthracenylmethyl) homospermidine-induced toxicity by measuring cell growth at 7 uM measured after 48 hrs in presence of amine oxidase suppressor aminoguanidine by MTS assay (reference value: 23%); format: cell-based; set-up: scale not given: the % may be the effect or the level left; settings: Cricetulus griseus
Outline: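 CHO K1 cells (1000 cells/well, aminoguanidine 1 mM preincubation) were given a toxic Ant-44 dose (2.4 μM) with candidate compound at 5 or 7 μM. Cells were incubated 48 h at 37°C, and relative growth versus untreated control was read by MTS.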

CHO-K1 [5] = assay: Cytotoxicity against CHOK1 cells assessed as effect on cell growth at < 7 uM measured after 48 hrs by MTS assay; format: cell-based, Cricetulus griseus; settings: chinese hamster, cho-k1, 48 h
CHO-K1 [6] = assay: Potentiation of 0.5 uM N-(anthracenylmethyl) homospermidine-induced toxicity in CHOK1 cells assessed as increase in Ant-44-induced reduction in cell growth measured after 48 hrs in presence of amine oxidase suppressor aminoguanidine by MTS assay; format: functional, cell-based; settings: Cricetulus griseus
Outline: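 CHO K1 cells were pretreated 24 h with 1 mM aminoguanidine, then given fixed Ant-44 (0.5 μM) plus increasing compound (up to 5 μM) for 48 h at 37°C. MTS growth was read, with EC50 defined as the dose halving growth relative to Ant-44 alone. Runs were done twice in triplicate, with SD.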

L3.6pl [7] = assay: Cytotoxicity against human L3.6PL cells assessed as reduction in cell viability measured after 72 hrs by MTS assay; format: cell-based
Outline: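 L3.6pl cells, 500 cells/well in RPMI 1640 with 10% FBS and 250 μM aminoguanidine, plated overnight. Compound in PBS added, then 72 h at 37°C. MTS absorbance at 490 nm. IC50 is the dose giving 50% relative growth versus untreated control. Run twice in triplicate.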

L3.6pl [8] = assay: Cytotoxicity against human L3.6PL cells assessed as reduction in cell viability at 5 uM measured after 72 hrs by MTS assay; format: cell-based
L3.6pl [9] = assay: Potentiation of 2 uM N-(anthracenylmethyl) homospermidine-induced toxicity in human L3.6PL cells assessed as increase in Ant-44-induced reduction in cell growth measured after 72 hrs in presence of amine oxidase suppressor aminoguanidine by MTS assay; format: functional, cell-based
Outline: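 L3.6pl cells (500 cells/well) were pretreated 24 h with 250 μM aminoguanidine in PBS, then given Ant-44 (2 μM) with increasing compound for 72 h at 37°C. MTS growth was read, with EC50 relative to the Ant-44-only control.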

Chain of Large neutral amino acids transporter small subunit 1 (Homo sapiens) (Q01650 whole entry): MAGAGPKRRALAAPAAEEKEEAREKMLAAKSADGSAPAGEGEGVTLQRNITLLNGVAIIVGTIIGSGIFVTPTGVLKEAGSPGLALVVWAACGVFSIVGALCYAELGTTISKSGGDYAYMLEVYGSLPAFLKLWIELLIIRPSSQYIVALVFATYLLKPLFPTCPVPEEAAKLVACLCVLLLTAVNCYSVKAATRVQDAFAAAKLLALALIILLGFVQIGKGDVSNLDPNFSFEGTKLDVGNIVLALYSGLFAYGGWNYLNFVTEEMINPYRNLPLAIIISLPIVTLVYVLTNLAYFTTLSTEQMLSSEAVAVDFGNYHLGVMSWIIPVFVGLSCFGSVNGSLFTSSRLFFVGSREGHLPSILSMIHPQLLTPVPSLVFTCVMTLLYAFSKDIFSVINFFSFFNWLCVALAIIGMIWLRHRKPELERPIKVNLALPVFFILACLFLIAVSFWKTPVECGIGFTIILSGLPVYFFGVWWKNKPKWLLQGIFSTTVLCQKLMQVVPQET

Structure (SMILES)	inhibition [1]	Activity (CHO-K1 [2])	inhibition (CHO-K1 [3])	Activity (CHO-K1 [4]) [%]	Activity (CHO-K1 [5])	Activity (CHO-K1 [6])	EC50 (CHO-K1 [6]; CHO-K1, 48 h) [µM]	IC50 (L3.6pl [7]) [µM]	Activity (L3.6pl [8])	EC50 (L3.6pl [9]) [µM]
Nc1cc(COc2c(Cl)cc(C[C@H](N)C(=O)O)cc2Cl)c2oc(-c3ccccc3)nc2c1	Active	–	–	–	–	–	–	–	–	–
CC(C)(C)CCN1CCN([C@H](CNCc2ccccc2)Cc2ccccc2)C[C@@H]1Cc1ccccc1	–	Non-Toxic	inactive	2.1	Non-Toxic	Dose-dependent effect	0.75	11.7	Non-Toxic	3.27

Source: ChEMBL document CHEMBL4613249, “Serendipitous Discovery of Leucine and Methionine Depletion Agents during the Search for Polyamine Transport Inhibitors” (J Med Chem, 2020)
